This passage reports IC50, EC50 and Ratio results from ChEMBL document CHEMBL4732268, “Discovery of a Potent and Selective Covalent p300/CBP Inhibitor” (ACS Med Chem Lett, 2021).

Assay [1] is described as follows: Inhibition of human p300-BHC domain (residues 1036-1822)/CBP-BHC domain (residues 1072-1859) expressed in Bac-to-Bac Baculovirus expression system assessed as inhibition of lysine residues acetylation in Histone H4 synthetic substrate preincubated for 30 mins followed by addition of substrate and acetyl coenzyme A and measured after 1 hr by TR-FRET assay. A general note: Time-resolved FRET reads energy transfer from a long-lived donor to a nearby acceptor.

For assay [2], the system named is LNCaP-Clone-FGC. Kind of assay: Antiproliferative activity against AR-positive human LNCaP-Clone-FGC cells assessed as inhibition of cell proliferation measured after 5 days by luminiscent plate reader method. As to conditions: 120 h. Type of assay: functional, cell-based. The essentials: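 LNCaP-FGC cells (androgen receptor-positive) were treated with compound for 5 days, then proliferation was read in a cell-growth assay. EC50 was derived from N = 2.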

Assay [3] can be described thus: Inhibition of human p300/CBP in human PC-3 cells assessed as decrease in H3K27 acetylation measured after 3 hrs by Fluorescence based plate reader assay. Type of assay: cell-based. The settings on record: PC-3, 3 h. The essentials:
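PC-3 cells were treated with compound for 3 h, and the reduction in H3K27 acetylation was measured.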

The species entered for assay [4] is Homo sapiens. Briefly: Ratio of EC50 for human p300/CBP in human PC-3 cells measured after 48 hr to EC50 for human p300/CBP in human PC-3 cells measured after 24 hrs. Type of assay: cell-based.
Assay [5] can be described thus: Inhibition of human p300/CBP in human PC-3 cells assessed as decrease in H3K27 acetylation incubated for 24 hrs followed by compound washout and measured after 24 hr by Fluorescence based plate reader assay. The assay is classed as cell-based. The settings on record: PC-3, 24 h. The essentials: (§1)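 Washout assay. PC-3 cells were incubated with compound for 24 h, washed, and given fresh compound-free medium. Incubation then continued, and H3K27 acetylation was measured at set times from 1 to 48 h after washout. Inhibition is reported as EC50.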

Assay [6] can be described thus: Inhibition of human p300/CBP in human PC-3 cells assessed as decrease in H3K27 acetylation incubated for 24 hrs followed by compound washout and measured after 1 hr by Fluorescence based plate reader assay. The assay is classed as cell-based. An outline of the steps:
as §1

Assay [7] can be described thus: Inhibition of human p300/CBP in human PC-3 cells assessed as decrease in H3K27 acetylation incubated for 24 hrs followed by compound washout and measured after 2 hr by Fluorescence based plate reader assay. Type of assay: cell-based. The essentials:
as §1

The species entered for assay [8] is Homo sapiens. Kind of assay: Ratio of EC50 for human p300/CBP in human PC-3 cells incubated for 24 hrs and measured 2 hr post washout to EC50 for human p300/CBP in human PC-3 cells measured after 24 hrs. Type of assay: cell-based.
Assay [9] relates to DU-145. Kind of assay: Antiproliferative activity against human DU-145 cells assessed as inhibition of cell proliferation measured after 5 days by luminiscent plate reader method. The assay is classed as functional, cell-based. As to conditions: DU-145, 120 h. An outline of the steps:
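DU-145 cells (androgen receptor-negative) were treated with compound for 5 days, then proliferation was read in a cell-growth assay. EC50 was derived from the dose response.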

Assay [10] is described as follows: Inhibition of human p300/CBP in human PC-3 cells assessed as decrease in H3K27 acetylation incubated for 24 hrs followed by compound washout and measured after 8 hr by Fluorescence based plate reader assay. The assay is classed as cell-based. An outline of the steps: as §1
Assay [11] is filed under the species Homo sapiens. Briefly: Ratio of EC50 for human p300/CBP in human PC-3 cells incubated for 24 hrs and measured 8 hr post washout to EC50 for human p300/CBP in human PC-3 cells measured after 24 hrs. The assay is classed as cell-based.
Assay [12] in a line: Inhibition of human p300/CBP in human PC-3 cells assessed as decrease in H3K27 acetylation incubated for 24 hrs followed by compound washout and measured after 48 hr by Fluorescence based plate reader assay. The assay is classed as cell-based. The essentials: as §1
For assay [13], the species on record is Homo sapiens. Briefly: Ratio of EC50 for human p300/CBP in human PC-3 cells incubated for 24 hrs and measured 24 hr post washout to EC50 for human p300/CBP in human PC-3 cells measured after 24 hrs. Type of assay: cell-based.
Assay [14] is described as follows: Inhibition of human p300/CBP in human PC-3 cells assessed as decrease in H3K27 acetylation measured after 24 hrs by Fluorescence based plate reader assay. The settings on record: PC-3, 24 h. The assay is classed as cell-based.
Assay [15] is described as follows: Inhibition of human p300/CBP in human PC-3 cells assessed as decrease in H3K27 acetylation measured after 48 hrs by Fluorescence based plate reader assay. The assay is classed as cell-based. As to conditions: PC-3, 48 h.
For assay [16], the species on record is Homo sapiens. Kind of assay: Ratio of EC50 for human p300/CBP in human PC-3 cells incubated for 24 hrs and measured 1 hr post washout to EC50 for human p300/CBP in human PC-3 cells measured after 24 hrs. The assay is classed as cell-based.
The species entered for assay [17] is Homo sapiens. Kind of assay: Ratio of EC50 for human p300/CBP in human PC-3 cells incubated for 24 hrs and measured 48 hr post washout to EC50 for human p300/CBP in human PC-3 cells measured after 24 hrs. The assay is classed as cell-based.
Assay [18] is filed under the species Homo sapiens. Briefly: Ratio of EC50 for human p300/CBP in human PC-3 cells incubated for 24 hrs and measured 4 hr post washout to EC50 for human p300/CBP in human PC-3 cells measured after 24 hrs. Type of assay: cell-based.
Assay [19] in a line: Inhibition of human p300/CBP in human PC-3 cells assessed as decrease in H3K27 acetylation incubated for 24 hrs followed by compound washout and measured after 4 hr by Fluorescence based plate reader assay. Type of assay: cell-based. An outline of the steps: as §1

Some results are limits rather than exact numbers.

In general, IC50 refers to the midpoint of a concentration-inhibition curve. On to `C=CC(=O)N1CCCN(C(=O)Nc2ccc3c(c2)CC[C@@]32OC(=O)N(CC(=O)N(Cc3ccc(F)cc3)[C@@H](C)C(F)(F)F)C2=O)C1`, for which the concentration for half-maximal inhibition (IC50) in assay [1] is 2000 nM.

Regarding `C=CC(=O)Nc1ccc(NC(=O)Nc2ccc3c(c2)CC[C@@]32OC(=O)N(CC(=O)N(Cc3ccc(F)cc3)[C@@H](C)C(F)(F)F)C2=O)cc1`, in assay [1], the concentration for half-maximal inhibition (IC50) came out at 22100 nM.

As to `C=CS(=O)(=O)Nc1ccc(NC(=O)Nc2ccc3c(c2)CC[C@@]32OC(=O)N(CC(=O)N(Cc3ccc(F)cc3)[C@@H](C)C(F)(F)F)C2=O)cc1`, the IC50 in [1] amounted to 3020 nM.

`C=CS(=O)(=O)c1ccc(NC(=O)Nc2ccc3c(c2)CC[C@@]32OC(=O)N(CC(=O)N(Cc3ccc(F)cc3)[C@@H](C)C(F)(F)F)C2=O)cc1`: the IC50 in [1] amounted to 4270 nM.

One may read the EC50 as the midpoint of the concentration-response curve. As for `C=CC(=O)NCC(C)(C)CNC(=O)Nc1ccc2c(c1)CC[C@@]21OC(=O)N(CC(=O)N(Cc2ccc(F)cc2)[C@@H](C)C(F)(F)F)C1=O`, the values for the concentration giving a half-maximal response (EC50) in [2] and in [3] were 177 nM and 48 nM, respectively. The 50% inhibitory concentration (IC50) in [1] was determined as 185 nM.

Turning to `C=CC(=O)Nc1cccc(NC(=O)Nc2ccc3c(c2)CC[C@@]32OC(=O)N(CC(=O)N(Cc3ccc(F)cc3)[C@@H](C)C(F)(F)F)C2=O)c1`, the Ratio in assay [4] was determined as 1.8; in assay [8] it was 1.5; in assay [11], 11.3; in [13], 47.8; in assay [16], 1.3; in [17], 57.7. Moreover, in assay [18], the Ratio is 2.1. Moreover, the half-maximal effective concentration (EC50) in assay [5] was 544 nM; in assay [6], 15 nM; in [7] it was 17 nM; in [9], 1370 nM; in [2], 87 nM; in assay [10] it was 129 nM. For the same molecule, the 50% effective concentration (EC50) was determined as 37 nM in assay [3]; 656 nM in assay [12]; 11 nM in assay [14]; 21 nM in assay [15]; 24 nM in assay [19]. Moreover, the IC50 in [1] is 166 nM.

As for `CNC(=O)Nc1ccc2c(c1)CC[C@@]21OC(=O)N(CC(=O)N(Cc2ccc(F)cc2)[C@@H](C)C(F)(F)F)C1=O` [A-485], the EC50 is more than 10000 nM in [5]; more than 10000 nM in assay [6]; more than 10000 nM in [7]; 350 nM in assay [2]; more than 10000 nM in [10]; 103 nM in assay [3]. Further, the EC50 is more than 10000 nM in assay [12], 227 nM in assay [14], 253 nM in assay [15] and more than 10000 nM in assay [19].

Regarding `C=CS(=O)(=O)Nc1cccc(NC(=O)Nc2ccc3c(c2)CC[C@@]32OC(=O)N(CC(=O)N(Cc3ccc(F)cc3)[C@@H](C)C(F)(F)F)C2=O)c1`, in [1], the half-inhibitory concentration (IC50) came to 604 nM. The EC50 in assay [3] was 1230 nM.
